{"data": "Assay results collected from several papers", "RAF1 Y340D/Y341D": "RAF proto-oncogene serine/threonine-protein kinase (RAF1, Homo sapiens, UniProt P04049, Y340D/Y341D)", "RAF1": "RAF proto-oncogene serine/threonine-protein kinase (RAF1, Homo sapiens, UniProt P04049)"}
{"SMILES": "CN(C)C1CCN(CC#Cc2nn(C3CCCC3)c3nc(NCc4ccccc4)ncc23)C1 (stereo not shown)", "target": "RAF1 Y340D/Y341D", "test": "enzyme activity, inhibitor, FRET", "conditions": "10 µM", "measurement": "inhibition", "result": "3%"}
{"SMILES": "CS(=O)(=O)Nc1cccc(-c2csc(NC(=O)CSc3nc4nccnc4c(=O)n3CCc3ccccc3)n2)c1", "target": "RAF1 Y340D/Y341D", "test": "enzyme activity, inhibitor", "conditions": "10 µM", "measurement": "inhibition", "result": "-1%"}
{"SMILES": "CCN(CC)c1ccc(C2=NNC(=O)CC2C)cc1[N+](=O)[O-] (stereo not shown)", "target": "RAF1", "test": "enzyme activity, inhibitor", "conditions": "10 µM", "measurement": "remaining activity", "result": "90%"}
{"SMILES": "CC(C)(O)[C@H]1CC[C@H](Nc2ccc3ncc(-c4cccc(C(F)(F)F)c4)n3n2)CC1", "target": "RAF1", "test": "enzyme activity, inhibitor", "conditions": "1 µM", "measurement": "remaining activity", "result": "91.6%"}
{"SMILES": "CS(=O)(=O)c1cc(C2(NC(=O)c3cncc4c3cnn4-c3ccc(F)cc3)CC2)ccn1", "target": "RAF1", "test": "cell-free assay, competition with immobilised ligand", "conditions": "1 µM", "measurement": "remaining binding", "result": "100%"}
{"SMILES": "O=C1NC(=O)c2cc(Nc3ccc(F)cc3)c(Nc3ccc(F)cc3)cc21", "target": "RAF1", "test": "cell-free assay", "conditions": "0.5 µM", "measurement": "remaining signal", "result": "81.9%"}
{"SMILES": "c1nc2c(Nc3ccc4c(c3)OCCO4)nc(Nc3ccc4c(c3)OCCO4)nc2[nH]1", "target": "RAF1", "test": "enzyme activity, inhibitor", "conditions": "10 µM", "measurement": "activity vs control", "result": "95%"}
{"SMILES": "CNc1cccc2cc(C(=O)Nc3ccc(C(=O)O)cc3)c(=O)[nH]c12", "target": "RAF1", "test": "enzyme activity, inhibitor", "conditions": "10 µM", "measurement": "inhibition", "result": "6.9%"}
{"SMILES": "COc1cc2c(N3CCN(C(=O)Nc4ccc(OC(C)C)cc4)CC3)ncnc2cc1OCCCN1CCCCC1", "target": "RAF1", "test": "cell-free assay", "conditions": "0.5 µM", "measurement": "remaining signal", "result": "96.7%"}
{"SMILES": "COc1cc2ncnc(Nc3ccc(Oc4ccccc4)c(C)c3C)c2cc1OC", "target": "RAF1 Y340D/Y341D", "test": "enzyme activity, inhibitor", "conditions": "1 µM", "measurement": "inhibition", "result": "-6%"}
{"SMILES": "c1ccc(N2CCN(Cc3nc4ccccc4[nH]3)CC2)nc1", "target": "RAF1", "test": "binding, competition with immobilised ligand", "conditions": "1 µM", "measurement": "remaining binding", "result": "100%"}
{"SMILES": "Cc1[nH]c(/C=C2\\C(=O)Nc3ccc(F)cc32)c(C)c1C(=O)N[C@H]1CCN(C(=O)N(C)C)C1", "target": "RAF1", "test": "enzyme activity, inhibitor", "conditions": "0.1 µM", "measurement": "remaining activity", "result": "118%"}
{"SMILES": "CC(C)c1ccc(NC(=O)c2cccs2)c(-c2nc3ccccc3[nH]c2=O)c1", "target": "RAF1", "test": "enzyme activity, inhibitor", "conditions": "1 µM", "measurement": "activity vs control", "result": "96%"}
{"SMILES": "Cc1sc(C(=O)NC2COC2)cc1-n1cc(NC(=O)Nc2c(F)cccc2Cl)cn1", "target": "RAF1", "test": "enzyme activity, inhibitor", "conditions": "10 µM", "measurement": "remaining activity", "result": "92.6%"}
{"SMILES": "COc1cc(-c2cc(-c3ccc(N4CCNCC4)cc3)cnc2N)cc(OC)c1OC", "target": "RAF1", "test": "enzyme activity, inhibitor", "conditions": "1 µM", "measurement": "inhibition", "result": "2%"}
{"SMILES": "Cc1ccc(C(=O)NCc2ccsc2)cc1C#Cc1cn(C(C)C)c2ncnc(N)c12", "target": "RAF1", "test": "enzyme activity, inhibitor", "conditions": "1 µM", "measurement": "activity vs control", "result": "15%"}
{"SMILES": "Cc1cc(NC(=O)c2cccc3cc(-c4cccc5[nH]nc(N)c45)ccc23)ccc1F", "target": "RAF1", "test": "enzyme activity, inhibitor", "conditions": "0.1 µM", "measurement": "activity vs control", "result": "97%"}
{"SMILES": "O=C(O)[C@@H]1[C@@H](Cn2nnc3ccccc3c2=O)CC[C@H]1C(=O)c1ccc(OCCC2CCOCC2)cc1", "target": "RAF1", "test": "cell-free assay, competition with immobilised ligand", "conditions": "1 µM", "measurement": "remaining binding", "result": "100%"}
{"SMILES": "O=C(Nc1cnn(-c2csc(C(=O)NC3COC3)c2)c1)Nc1ccccc1Cl", "target": "RAF1", "test": "enzyme activity, inhibitor", "conditions": "5 µM", "measurement": "remaining activity", "result": "87%"}
{"SMILES": "O=C(O)c1cc(-c2ccc(C3CCNCC3)cc2)c2ccc(-c3ccc(C(F)(F)F)cc3)cc2c1", "target": "RAF1", "test": "cell-free assay, competition with immobilised ligand", "conditions": "1 µM", "measurement": "remaining binding", "result": "70%"}
{"SMILES": "Cc1ccc(Nc2nccc(N(C)c3ccc4c(C)n(C)nc4c3)n2)cc1S(N)(=O)=O", "target": "RAF1", "test": "enzyme activity, inhibitor", "conditions": "10 µM", "measurement": "inhibition", "result": "96%"}
{"SMILES": "CN1CC(Oc2cnc(C#N)cc2-c2ccn3nc(NC(=O)C4CC4)cc3c2)C1", "target": "RAF1", "test": "enzyme activity, inhibitor", "conditions": "1 µM", "measurement": "inhibition", "result": "2%"}
{"SMILES": "Nc1ncnc2occ(-c3ccc(NC(=O)Nc4cc(C(F)(F)F)ccc4F)cc3)c12", "target": "RAF1", "test": "cell-free assay, inhibitor", "conditions": "20 µM", "measurement": "remaining signal", "result": "0%"}
{"SMILES": "CN(C)C(=O)Cn1cc(-c2nc(C3(c4ccc(-c5cnc(N)nc5)cc4)CC3)no2)cn1", "target": "RAF1", "test": "cell-free assay, competition with immobilised ligand", "conditions": "1 µM", "measurement": "remaining binding", "result": "100%"}
{"SMILES": "C[S+]([O-])c1ccc(-c2nc(-c3ccncc3)c(-c3ccc(F)cc3)[nH]2)cc1 (stereo not shown)", "target": "RAF1", "test": "cell-free assay", "conditions": "0.5 µM", "measurement": "remaining signal", "result": "41.1%"}
{"SMILES": "CCS(=O)(=O)c1cc2cc(C[C@](O)(CC(C)(C)c3ccc(F)cc3C(N)=O)C(F)(F)F)[nH]c2cn1", "target": "RAF1", "test": "cell-free assay, competition with immobilised ligand", "conditions": "1 µM", "measurement": "remaining binding", "result": "83%"}
{"SMILES": "CC(C)(C)c1nc2c(s1)c1nc(N)ncc1c1ccc(NS(=O)(=O)c3c(F)cccc3F)c(F)c12", "target": "RAF1 Y340D/Y341D", "test": "enzyme activity, inhibitor, radiometric", "conditions": "1 µM", "measurement": "remaining activity", "result": "9%"}
{"SMILES": "Nc1cnc(N2CCc3cc(S(=O)(=O)Nc4c(F)cc(Cl)cc4F)cc(N4CCCC4=O)c32)nc1", "target": "RAF1", "test": "cell-free assay, competition with immobilised ligand", "conditions": "1 µM", "measurement": "remaining binding", "result": "79%"}
{"SMILES": "CCN(CC)CCNC(=O)c1c(C)[nH]c(/C=C2\\C(=O)Nc3ccc(F)cc32)c1C", "target": "RAF1", "test": "enzyme activity, inhibitor", "conditions": "0.1 µM", "measurement": "remaining activity", "result": "95%"}
{"SMILES": "C[C@@H]1CN(c2cc(-c3nn(C)c4ccc(OC5(C)CC5)cc34)ncn2)C[C@H](C)O1", "target": "RAF1", "test": "cell-free assay, competition with immobilised ligand", "conditions": "1 µM", "measurement": "remaining binding", "result": "100%"}
{"SMILES": "CNCc1ccc(-c2cc(-c3nc(-c4ccc(S(=O)(=O)C(C)C)cc4)cnc3N)on2)cc1", "target": "RAF1", "test": "enzyme activity, inhibitor", "conditions": "2 µM", "measurement": "inhibition", "result": "10%"}
